{
  "source": "ChEMBL document CHEMBL1135803",
  "about": "“Design, synthesis, and preliminary pharmacological evaluation of N-acyl-3-aminoglutarimides as broad-spectrum chemokine inhibitors in vitro and anti-inflammatory agents in vivo” (2002)",
  "note": "pEC50: −log10 of the molar value. Activity calls are given as the source filed them. The rule behind the calls is not given here. Peptide text beside a SMILES is read from it.",
  "data": [
    {"test_system": "THP-1", "assay": "Effective dose against monocyte chemoattractant protein-1(MCP-1) induced leukocyte migration of THP-1 cells", "format": "functional", "details": "Homo sapiens, read-out: ED50 (the source's name)", "procedure,_shortened": "(§1)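 Trans-well microtiter migration of human myelomonocytic THP-1 cells toward 25 ng/mL MCP-1 in Gey's balanced salt solution with 1 mg/mL endotoxin-free BSA, no fetal calf serum, 2 h at 37 °C. Compound is in both compartments, DMSO 1% final, tested up to 100 μM. Migrated cells are counted by MTT as % of vehicle-only migration. ED50 is the concentration giving 50% reduction; triplicate determinations.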", "values": [
      {"smiles": "CC(C)[C@H](NC(=O)[C@H](Cc1c[nH]c2ccccc12)NC(=O)[C@H](CCCCN)NC(=O)[C@H](CCC(N)=O)NC(=O)[C@H](CCCCN)NC(=O)[C@@H]1CCCN1C(=O)[C@H](CC(=O)O)NC(=O)[C@H](C)NC(=O)[C@@H](N)CS)C(=O)N[C@@H](CCC(N)=O)C(=O)O", "note": "(H-CADPKQKWVQ-OH)", "pEC50": 5.10},
      {"smiles": "CC(C)[C@H](NC(=O)[C@H](Cc1c[nH]c2ccccc12)NC(=O)[C@H](CCCCN)NC(=O)[C@H](CCC(N)=O)NC(=O)[C@@H](N)CCCCN)C(=O)N[C@@H](CCC(N)=O)C(=O)O", "note": "(H-KQKWVQ-OH)", "pEC50": 5.22},
      {"smiles": "C=CCCCCCCCCC(=O)N[C@H]1CCC(=O)N(C)C1=O", "pEC50": 7.48},
      {"smiles": "CCCCCCCCC(=O)N[C@H]1CCC(=O)NC1=O", "pEC50": 8.00},
      {"smiles": "CCCCCCCCCCC(=O)N[C@H]1CCC(=O)NC1=O", "pEC50": 8.00},
      {"smiles": "CC(C)[C@H](NC(=O)[C@@H](N)Cc1ccc(O)cc1)C(=O)N[C@@H](CCC(N)=O)C(=O)O", "note": "(H-Tyr-Val-Gln-OH)", "pEC50": 4.60},
      {"smiles": "O=C(O)CCCCCCCCC(=O)N[C@H]1CCC(=O)NC1=O", "pEC50": 7.18},
      {"smiles": "CC(C)[C@H](NC(=O)[C@@H](N)Cc1c[nH]c2ccccc12)C(=O)N[C@@H](CC(N)=O)C(=O)O", "note": "(H-Trp-Val-Asn-OH)", "pEC50": "< 4.00"},
      {"smiles": "NCCCC[C@H](NC(=O)[C@H](CCC(N)=O)NC(=O)[C@@H](N)CCCCN)C(=O)O", "pEC50": 4.92},
      {"smiles": "CC(C)(C)OC(=O)N[C@@H](CCC(N)=O)C(N)=O", "pEC50": 4.35},
      {"smiles": "NC(=O)CC[C@H](NC(=O)c1ccccc1)C(=O)O", "pEC50": "< 4.00"},
      {"smiles": "NC(=O)CC[C@H](NC(=O)c1ccccc1)C(=O)NCc1ccccc1", "pEC50": "< 4.00"},
      {"smiles": "CCCCCCC(=O)N[C@H]1CCC(=O)NC1=O", "pEC50": 7.70},
      {"smiles": "CCCCC(=O)N[C@H]1CCC(=O)NC1=O", "pEC50": 7.48},
      {"smiles": "CCCC(CCC)C(=O)N[C@H]1CCC(=O)NC1=O", "pEC50": 6.18},
      {"smiles": "CC[C@H](C)[C@H](NC(=O)[C@@H](N)CCC(=O)O)C(=O)N[C@@H](CS)C(=O)N[C@@H](C)C(=O)N[C@@H](CC(=O)O)C(=O)N1CCC[C@H]1C(=O)O", "note": "(H-EICADP-OH)", "pEC50": 4.30},
      {"smiles": "C=CCCCCCCCCC(=O)N[C@H]1CCCNC1=O", "pEC50": 7.00},
      {"smiles": "CC(C)[C@H](N)C(=O)N[C@H](C(=O)N[C@@H](CCC(N)=O)C(=O)O)C(C)C", "note": "(H-Val-Val-Gln-OH)", "pEC50": "< 4.00"},
      {"smiles": "O=C1CC[C@H](NC(=O)c2ccccc2)C(=O)N1", "pEC50": "< 4.00"},
      {"smiles": "CC[C@H](C)[C@H](NC(=O)[C@@H](N)CCC(=O)O)C(=O)N[C@@H](CS)C(=O)N[C@@H](C)C(=O)N[C@@H](CC(=O)O)C(=O)N1CCC[C@H]1C(=O)N[C@@H](CCCCN)C(=O)N[C@@H](CCC(N)=O)C(=O)N[C@@H](CCCCN)C(=O)N[C@@H](Cc1c[nH]c2ccccc12)C(=O)N[C@H](C(=O)N[C@@H](CCC(N)=O)C(=O)O)C(C)C", "note": "(H-EICADPKQKWVQ-OH)", "pEC50": 5.10},
      {"smiles": "NC(=O)CC[C@H](NC(=O)c1ccccc1)C(N)=O", "pEC50": "< 4.00"},
      {"smiles": "CC(C)(C)OC(=O)N[C@@H](CCC(N)=O)C(=O)NCc1ccccc1", "pEC50": "< 4.00"},
      {"smiles": "C=CCCCCCCCCC(=O)N[C@@H](CCC(N)=O)C(N)=O", "pEC50": 4.82},
      {"smiles": "C=CCCCCCCCCC(=O)N[C@@H](CCC(N)=O)C(=O)NCc1ccccc1", "pEC50": 4.40}
    ]},
    {"test_system": "THP-1", "assay": "Effective dose against monocyte chemoattractant protein-1(MCP-1) induced leukocyte migration of THP-1 cells at 100 uM conc.; Inactive", "format": "functional, cell-based", "details": "Homo sapiens", "procedure,_shortened": "as §1", "values": [
      {"smiles": "CC(C)[C@H](NC(=O)[C@@H](N)Cc1c[nH]c2ccccc12)C(=O)NCC(=O)O", "note": "(H-Trp-Val-Gly-OH)", "NA": "inactive"},
      {"smiles": "CC(C)[C@H](NC(=O)[C@H](CCC(N)=O)NC(=O)[C@@H](N)Cc1c[nH]c2ccccc12)C(=O)O", "note": "(H-Trp-Gln-Val-OH)", "NA": "inactive"},
      {"smiles": "CC(C)[C@H](NC(=O)[C@@H](N)Cc1c[nH]c2ccccc12)C(=O)N[C@@H](CCCN=C(N)N)C(=O)O", "note": "(H-Trp-Val-Arg-OH)", "NA": "inactive"},
      {"smiles": "CC(C)[C@H](N)C(=O)N[C@@H](Cc1c[nH]c2ccccc12)C(=O)N[C@@H](CCC(N)=O)C(=O)O", "note": "(H-Val-Trp-Gln-OH)", "NA": "inactive"},
      {"smiles": "CC(C)[C@H](NC(=O)CN)C(=O)N[C@@H](CCC(N)=O)C(=O)O", "note": "(H-Gly-Val-Gln-OH)", "NA": "inactive"}
    ]}
  ]
}
